Experiments:
[1] = AUC (infinity) in rat at 10 mg/kg, po; assay type: ADME, organism-based; set-up: dose 10 mg/kg, route oral, time infinity; conditions: in vivo
Method in brief: (§1)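 Rat PK; iv dosing at 2.0 mg/Kg in SPEW vehicle, oral dosing at 10 mg/Kg in 0.1% CMC-0.2%Tween; AUCinf reported in ng*hr/mL.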

[2] = Clearance in rat hepatocytes relative to hepatic blood flow; assay type: ADME, cell-based, Liver, Hepatocyte; conditions: read-out: CLH
[3] = target: T1, Nuclear receptor ROR-beta (Homo sapiens, UniProt Q92753); experiment: Inverse agonist activity at Gal4 DNA binding domain-tagged human RORbeta expressed in HEK293T cells assessed as effect on receptor-mediated transcriptional activity by luciferase reporter gene assay; assay type: cell-based, HEK-293T
T1 sequence (Q92753 whole entry): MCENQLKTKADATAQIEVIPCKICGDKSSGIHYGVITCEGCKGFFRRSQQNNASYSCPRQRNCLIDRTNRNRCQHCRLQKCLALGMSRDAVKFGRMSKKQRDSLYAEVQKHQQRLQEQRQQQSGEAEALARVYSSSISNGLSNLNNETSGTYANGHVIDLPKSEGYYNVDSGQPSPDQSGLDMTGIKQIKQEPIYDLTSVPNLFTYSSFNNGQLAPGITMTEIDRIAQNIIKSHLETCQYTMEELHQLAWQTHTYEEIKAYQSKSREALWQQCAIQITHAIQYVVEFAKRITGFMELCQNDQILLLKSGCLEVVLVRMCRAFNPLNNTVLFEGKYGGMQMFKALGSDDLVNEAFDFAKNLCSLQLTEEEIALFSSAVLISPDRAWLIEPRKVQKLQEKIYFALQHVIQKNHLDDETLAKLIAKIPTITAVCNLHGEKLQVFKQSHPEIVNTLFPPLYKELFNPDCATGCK
Method in brief: (§2)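 Gal4 reporter assay in 293T cells with the same format as the RORγ Gal4 assay, using Gal4DBD:RORαLBD or Gal4DBD:RORβLBD constructs. Transfection, then compound treatment, then lysis and dual-flash luciferase luminescence. Activity measured in dose-response.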

[4] = target: T2, Nuclear receptor subfamily 1 group I member 2 (Homo sapiens, UniProt O75469); experiment: Antagonist activity at Gal4 DNA binding domain-tagged human PXR ligand binding domain expressed in HEK293 cells assessed as inhibition of receptor-mediated transcriptional activity by luciferase reporter gene assay; assay type: cell-based
T2 sequence (O75469 whole entry): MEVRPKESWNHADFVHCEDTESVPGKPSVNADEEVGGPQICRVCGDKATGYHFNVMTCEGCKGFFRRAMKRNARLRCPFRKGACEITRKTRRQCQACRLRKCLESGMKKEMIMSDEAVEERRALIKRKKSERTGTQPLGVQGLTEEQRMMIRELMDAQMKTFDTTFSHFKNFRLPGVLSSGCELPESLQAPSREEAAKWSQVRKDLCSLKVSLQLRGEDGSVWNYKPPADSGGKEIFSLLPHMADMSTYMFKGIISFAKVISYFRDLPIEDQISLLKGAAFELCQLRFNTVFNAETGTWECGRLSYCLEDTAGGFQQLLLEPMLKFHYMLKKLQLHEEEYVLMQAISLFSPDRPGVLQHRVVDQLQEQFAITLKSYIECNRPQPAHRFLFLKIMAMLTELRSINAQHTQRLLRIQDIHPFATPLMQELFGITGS
Method in brief: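 Screened by ChemPartner in HEK293 cells transiently co-transfected with a Gal4DBD-human NR LBD construct and a UAS-Luc reporter. Run in antagonist mode, read as % inhibition at a single concentration. Commercial reference compounds were run alongside in the same assay.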

Rattus norvegicus = experiment: Clearance in rat at 2 mg/kg, iv relative to hepatic blood flow; assay type: ADME, organism-based, Liver; conditions: in vivo
Method in brief: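 Rats given 2.0 mg/kg iv in SPEW vehicle. Clearance is expressed as % of hepatic blood flow (%Qh).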

[5] = Clearance in human hepatocytes relative to hepatic blood flow; assay type: ADME, cell-based, Liver, Hepatocyte; conditions: read-out: CLH
[6] = target: T2, Nuclear receptor subfamily 1 group I member 2; experiment: Agonist activity at Gal4 DNA binding domain-tagged human PXR ligand binding domain expressed in HEK293 cells assessed as activation of receptor-mediated transcriptional activity by luciferase reporter gene assay; assay type: cell-based
Method in brief: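 Screened by ChemPartner as a cell-based transient co-transfection reporter assay in HEK293 cells, using a Gal4DBD-human NR LBD construct with UAS-Luc. Run in agonist mode, read as % activation at a single concentration. Commercial reference compounds were profiled in the same assay for validation.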

[7] = Cmax in rat at 10 mg/kg, po; assay type: ADME, organism-based; set-up: dose 10 mg/kg, route oral; conditions: in vivo
[8] = AUC (infinity) in rat at 2 mg/kg, iv; assay type: ADME, organism-based; set-up: dose 2 mg/kg, time infinity, route intravenous; conditions: in vivo; method in brief: as §1
[9] = Oral bioavailability in rat at 10 mg/kg; assay type: ADME, organism-based; conditions: in vivo
[10] = target: T3, Nuclear receptor ROR-alpha (Homo sapiens, UniProt P35398); experiment: Inverse agonist activity at Gal4 DNA binding domain-tagged human RORalpha expressed in HEK293T cells assessed as effect on receptor-mediated transcriptional activity by luciferase reporter gene assay; assay type: cell-based, HEK-293T; method in brief: as §2
T3 sequence (P35398 whole entry): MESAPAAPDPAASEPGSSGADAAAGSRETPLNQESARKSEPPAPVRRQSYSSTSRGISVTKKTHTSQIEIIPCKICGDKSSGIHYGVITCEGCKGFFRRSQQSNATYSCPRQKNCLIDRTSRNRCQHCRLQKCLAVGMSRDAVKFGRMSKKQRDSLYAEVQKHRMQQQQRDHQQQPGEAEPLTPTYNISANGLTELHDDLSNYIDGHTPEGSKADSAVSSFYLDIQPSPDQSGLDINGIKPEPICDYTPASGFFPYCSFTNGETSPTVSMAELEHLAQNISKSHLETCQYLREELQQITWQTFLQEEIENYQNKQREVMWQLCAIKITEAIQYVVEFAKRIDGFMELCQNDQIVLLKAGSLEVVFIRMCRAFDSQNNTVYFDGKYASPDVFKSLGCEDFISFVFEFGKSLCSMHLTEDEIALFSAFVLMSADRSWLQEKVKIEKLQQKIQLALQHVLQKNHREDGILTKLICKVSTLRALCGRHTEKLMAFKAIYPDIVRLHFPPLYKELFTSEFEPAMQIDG

[11] = Cmax in rat at 2 mg/kg, iv; assay type: ADME, organism-based; set-up: dose 2 mg/kg, route intravenous; conditions: in vivo
Method in brief: (§3)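 Rats dosed at 2.0 mg/kg intravenously in SPEW vehicle. Plasma exposure profiled for T1/2 and Cmax.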

[12] = Half life in rat at 2 mg/kg, iv; assay type: ADME, organism-based; conditions: in vivo; method in brief: as §3

[2H]C([2H])([2H])N(C(=O)c1c(F)cccc1Cl)c1ccc(-c2cc(C(N)=O)ccc2Cl)cc1OCC(F)(F)F showed an AUC(0-inf) [1] of 3130 ng·h/mL, a hepatic extraction ratio [2] of 0.65 and an EC50 [3] of 1930 nM. For the same compound, the “inhibition (INH)” value [4] was < 50%, the CLH (Rattus norvegicus) was 40% and the hepatic extraction ratio [5] was 0.51. For the same compound, the Activity [6] was < 50%, the Cmax [7] was 1210 ng/mL and the AUC(0-inf) [8] was 1540 ng·h/mL. The bioavailability [9] was 41%, the EC50 [10] was 8.36 µM and the Cmax [11] was 2740 ng/mL. For the same compound, the half-life [12] was 576 min.

Reference: ChEMBL document CHEMBL3596154, “Discovery of biaryl carboxylamides as potent RORγ inverse agonists” (Bioorg Med Chem Lett, 2015)
